Measurements published in ChEMBL document CHEMBL2176975, “Novel toll-like receptor 2 ligands for targeted pancreatic cancer imaging and immunotherapy” (J Med Chem, 2012).
Non-standard residues stand in square brackets, D forms with d. Residues, ends and D or L forms follow the SMILES beside them. *: point of attachment. Propyl(2R-PamO,3-PamO) = CCCCCCCCCCCCCCCC(=O)OC[C@H](C*)OC(=O)CCCCCCCCCCCCCCC; X1 = CC(=O)NCCCOCCOCCOCCCNC(=O)COCC(=O)*; Palmitoyl = CCCCCCCCCCCCCCCC(=O)*

Assays:
Toll-like receptor 2 [1] = molecular target: T1, Toll-like receptor 2 (Homo sapiens, UniProt O60603); assay: Displacement of Eu-DTPA from human TLR2 expressed in HEK293 cells after 1 hr; assay type: cell-based
In short: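 Live-cell europium TRF competition binding in HEK-293/hTLR2 (poly-D-lysine plates) or SU.86.86 cells grown 2 days to ~80% confluence. Unlabeled ligand 1 μM to 0.01 nM plus 90 nM Eu-DTPA-labeled tracer, 1 h at 37°C; three washes, enhancement solution 30 min at 37°C, read at 340 nm excitation/615 nm emission with time delay.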

Mus musculus [2] = species on record: Mus musculus; assay: Toxicity in Trp1455/9M peptide immunized C57BL/6 mouse at 50 ug measured after 34 of immunization; assay type: organism-based; conditions: in vivo
Toll-like receptor 2 [3] = molecular target: T1, Toll-like receptor 2; assay: Agonist activity at human TLR2 expressed in HEK293 cells assessed as induction of NF-kappaB signaling after 24 hrs by luminescence based luciferase reporter gene assay; assay type: functional, cell-based
Mus musculus [4] = species on record: Mus musculus; assay: Immunomodulatory activity in Trp1455/9M peptide immunized C57BL/6 mouse assessed as Trp1455/9M specific CD8+ T cells in blood at 50 ug using Trp1455/9M/ H-2Db staining measured after 34 of immunization by FACS analysis; assay type: functional, T-cell
In short: (§1)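 C57BL/6 mice, 6-8 weeks, immunized iv with 100 μg Trp1 455/9M peptide, 50 μg anti-CD40 antibody and 50 μg TLR2 agonist in 200 μL. Submandibular blood on days 7, 21, 34, red cells lysed, stained 40 min on ice with CD8a antibody, Trp1 455/9M/H-2Db tetramer and anti-MHC II; % tetramer-positive CD8+ cells by flow cytometry; three mice per group, mean and SD.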

Mus musculus [5] = species on record: Mus musculus; assay: Immunomodulatory activity in Trp1455/9M peptide immunized C57BL/6 mouse assessed as Trp1455/9M specific CD8+ T cells in blood at 50 ug using Trp1455/9M/ H-2Db staining measured after 7 of immunization by FACS analysis; assay type: functional, T-cell
In short: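 C57BL/6 mice, 6-8 weeks old, immunized i.v. (200 μL) with a mixture of 100 μg Trp1_455/9M peptide, 50 μg anti-CD40 antibody (FGK45.5) and 50 μg TLR2 agonist. Submandibular blood taken, red cells lysed with ammonium chloride, stained 40 min on ice with CD8a, Trp1_455/9M/H-2Db tetramer and anti-MHC class II. Tetramer+ % of CD8+ cells read by flow cytometry; three mice per group.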

Mus musculus [6] = species on record: Mus musculus; assay: Immunomodulatory activity in Trp1455/9M peptide immunized C57BL/6 mouse assessed as Trp1455/9M specific CD8+ T cells in blood at 50 ug using Trp1455/9M/ H-2Db staining measured after 21 of immunization by FACS analysis; assay type: functional, T-cell; in short: as §1
Toll-like receptor 2 [7] = molecular target: T1, Toll-like receptor 2; assay: Agonist activity at human TLR2 expressed in HEK293 cells assessed as induction of NF-kappaB signaling after 24 hrs by luminescence based luciferase reporter gene assay relative to 10 ug/mL of SAA; assay type: functional, cell-based
In short: (§2)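 HEK-293/hTLR2 reporter cells transiently transfected with NF-κB-luciferase plasmid pNifty-Luc, stimulated 24 h with test compound at 1 μg/mL; luciferin-induced luminescence read. Fold enhancement taken versus serum amyloid A at 1 μg/mL or 10 μg/mL; n = 4.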

Toll-like receptor 2 [8] = molecular target: T1, Toll-like receptor 2; assay: Agonist activity at human TLR2 expressed in HEK293 cells assessed as induction of NF-kappaB signaling after 24 hrs by luminescence based luciferase reporter gene assay relative to 1 ug/mL of SAA; assay type: functional, cell-based; in short: as §2

T1 sequence (O60603 whole entry): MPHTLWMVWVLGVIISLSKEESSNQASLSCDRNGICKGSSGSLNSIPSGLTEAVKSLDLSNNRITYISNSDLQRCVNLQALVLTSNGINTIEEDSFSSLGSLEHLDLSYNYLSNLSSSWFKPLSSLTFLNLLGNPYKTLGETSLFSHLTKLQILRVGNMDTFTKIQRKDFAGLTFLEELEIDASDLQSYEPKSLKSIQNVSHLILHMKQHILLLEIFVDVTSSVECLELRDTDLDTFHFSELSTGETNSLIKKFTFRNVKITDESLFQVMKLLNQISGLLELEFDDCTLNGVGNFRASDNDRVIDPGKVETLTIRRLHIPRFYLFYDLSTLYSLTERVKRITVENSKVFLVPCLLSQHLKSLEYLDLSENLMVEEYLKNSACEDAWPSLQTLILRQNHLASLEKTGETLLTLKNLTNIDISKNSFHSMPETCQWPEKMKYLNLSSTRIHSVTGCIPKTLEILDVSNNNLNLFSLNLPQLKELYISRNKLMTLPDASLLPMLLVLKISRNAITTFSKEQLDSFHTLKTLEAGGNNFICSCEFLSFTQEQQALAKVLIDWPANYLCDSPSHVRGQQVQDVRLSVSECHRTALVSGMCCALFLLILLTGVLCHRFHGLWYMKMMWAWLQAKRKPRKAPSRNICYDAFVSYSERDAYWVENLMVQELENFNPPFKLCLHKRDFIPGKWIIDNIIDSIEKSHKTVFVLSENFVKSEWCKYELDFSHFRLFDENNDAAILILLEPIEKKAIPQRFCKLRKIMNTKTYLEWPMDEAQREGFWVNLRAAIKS

Row | fold change (FC) (Toll-like receptor 2 [7]) | fold change (FC) (Toll-like receptor 2 [8]) | Structure (SMILES) | Ki (Toll-like receptor 2 [1]) [nM] | Activity (Mus musculus [2]) | EC50 (Toll-like receptor 2 [3]) [nM] | Activity (Mus musculus [4]) [%] | Activity (Mus musculus [5]) [%] | Activity (Mus musculus [6]) [%]
1 | 4.8 | 13 | CCCCCCCCCCCCCCCC(=O)OC[C@H](CSC[C@H](NC(=O)COCC(=O)NCCCOCCOCCOCCCNC(C)=O)C(=O)NCC(=O)N[C@@H](CO)C(=O)N[C@@H](CCC(N)=O)C(=O)N[C@@H](CC(N)=O)C(=O)N[C@@H](CC(C)C)C(=O)N[C@@H](C)C(=O)N[C@@H](CO)C(=O)N[C@@H](CC(C)C)C(=O)N[C@@H](CCC(=O)O)C(=O)N[C@@H](CCC(=O)O)C(N)=O)OC(=O)CCCCCCCCCCCCCCC (X1-C(Propyl(2R-PamO,3-PamO))GSQNLASLEE-NH2) |  |  |  |  |  | 
2 | 4.2 | 11 | CCCCCCCCCCCCCCCC(=O)OC[C@H](CSC[C@H](NC(=O)COCC(=O)NCCCOCCOCCOCCCNC(C)=O)C(=O)N[C@H](CO)C(=O)N[C@H](CCCNC(=N)N)C(=O)N[C@H](Cc1ccccc1)C(=O)N[C@H](CC(=O)O)C(=O)N[C@H](CCC(=O)O)C(=O)N[C@H](CC(=O)O)C(=O)N[C@H](CC(=O)O)C(=O)N[C@H](CC(C)C)C(=O)N[C@H](CCC(=O)O)C(N)=O)OC(=O)CCCCCCCCCCCCCCC (X1-C(Propyl(2R-PamO,3-PamO))[dS][dR][dF][dD][dE][dD][dD][dL][dE]-NH2) |  |  |  |  |  | 

More lines, now with the values behind:

Row | Structure (SMILES) | fold change (FC) (Toll-like receptor 2 [7]) | fold change (FC) (Toll-like receptor 2 [8]) | Ki (Toll-like receptor 2 [1]) [nM] | Activity (Mus musculus [2]) | EC50 (Toll-like receptor 2 [3]) [nM] | Activity (Mus musculus [4]) [%] | Activity (Mus musculus [5]) [%] | Activity (Mus musculus [6]) [%]
3 | CCCCCCCCCCCCCCCC(=O)OC[C@H](CSC[C@H](NC(=O)COCC(=O)NCCCOCCOCCOCCCNC(C)=O)C(=O)NCC(=O)N[C@H](CO)C(=O)NCCCOCCOCCOCCCNC(=O)COCC(N)=O)OC(=O)CCCCCCCCCCCCCCC | 5.2 | 14 | 25 | Non-toxic | 20 | 6.63 | 49.6 | 14.6
4 | CCCCCCCCCCCCCCCC(=O)OC[C@H](CSC[C@H](N)C(=O)N[C@@H](CO)C(=O)N[C@@H](CCCCN)C(=O)N[C@@H](CCCCN)C(=O)N[C@@H](CCCCN)C(=O)N[C@@H](CCCCN)C(=O)O)OC(=O)CCCCCCCCCCCCCCC (H-C(Propyl(2R-PamO,3-PamO))SKKKK-OH) |  |  |  | Non-toxic | 3.7 | 11.3 | 56.6 | 18.4
5 | CCCCCCCCCCCCCCCC(=O)N[C@@H](CSC[C@@H](COC(=O)CCCCCCCCCCCCCCC)OC(=O)CCCCCCCCCCCCCCC)C(=O)N[C@@H](CO)C(=O)N[C@@H](CCCCN)C(=O)N[C@@H](CCCCN)C(=O)N[C@@H](CCCCN)C(=O)N[C@@H](CCCCN)C(=O)O (Palmitoyl-C(Propyl(2R-PamO,3-PamO))SKKKK-OH) |  |  |  | Non-toxic | 23 | 10.2 |  | 16.8
